≈ marks a conversion by molar mass, not a printed value.
Columns and labels:
[1] = molecular target: Cell division cycle 7-related protein kinase (Homo sapiens, UniProt O00311); assay: Inhibition of Cdc7-mediated MCM2 phosphorylation at Ser53 in human HCT116 cells after 14 hrs by immunostaining assay; assay type: cell-based, HCT-116
[2] = molecular target: Cyclin-dependent kinase 2/cyclin E1 (Homo sapiens, UniProt P24941); assay: Inhibition of CDK2/cyclin E (unknown origin) using ULight peptide as substrate by HTRF assay; assay type: protein-complex assay
[3] = molecular target: CDC7/DBF4 (Cell division cycle 7-related protein kinase/Activator of S phase kinase) (Homo sapiens, UniProt O00311); assay: Inhibition of Cdc7/Dbf4 (unknown origin)-mediated MCM2 phosphorylation at Ser53 by protein A amplified luminescent proximity homogeneous assay; assay type: protein-complex assay
[4] = Intrinsic clearance in human liver microsomes; assay type: ADME; settings: read-out: CLH
[5] = Intrinsic clearance in rat liver microsomes; assay type: ADME; settings: read-out: CLH
[6] = Mean residence time in rat at 2 mg/kg, iv; assay type: ADME, organism-based; design: dose 2 mg/kg, route intravenous; settings: in vivo
[7] = Clearance in rat at 2 mg/kg, iv; assay type: ADME, organism-based; design: dose 2 mg/kg, route intravenous; settings: in vivo
[8] = Volume of distribution at steady state in rat at 2 mg/kg, iv; assay type: ADME, organism-based; design: dose 2 mg/kg, route intravenous; settings: in vivo, read-out: Vdss
Hepatocyte = assay: Drug metabolism in rat hepatocytes assessed as GSH adduct level; assay type: ADME, cell-based
Homo sapiens = organism: Homo sapiens; assay: Selectivity ratio of IC50 for CDK2/cyclin E (unknown origin) to IC50 for Cdc7/Dbf4 (unknown origin)
[9] = molecular target: Cyclin-dependent kinase 1/cyclin B1 (Homo sapiens, UniProt P06493); assay: Inhibition of CDK1/cyclin B (unknown origin) by HTRF assay; assay type: protein-complex assay
CDK9/cyclin T1 = CDK9/cyclin T1 (Homo sapiens, UniProt P50750); assay: Inhibition of CDK9/cyclin T1 (unknown origin) using 4eBP1 ULight peptide as substrate by HTRF assay; assay type: protein-complex assay
[10] = Oral bioavailability rat in 5 mg/kg; assay type: ADME, organism-based; settings: in vivo
Plasma [11] = assay: Unbound plasma concentration in NCR/nude mouse xenografted with human HCT116 cells at 100 mg/kg, po measured at 16 hrs by LC-MS analysis; assay type: ADME, organism-based, HCT-116; design: dose 100 mg/kg, route oral; settings: in vivo
Procedure, shortened: (§1)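 Female NCR/nude mice (n = 3) dosed orally at 100 mg/kg; plasma sampled at 6 and 16 h; unbound concentration calculated from total plasma concentration and percent free fraction in mouse plasma.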

Plasma [12] = assay: Unbound plasma concentration in NCR/nude mouse xenografted with human HCT116 cells at 100 mg/kg, po measured at 6 hrs by LC-MS analysis; assay type: ADME, organism-based, HCT-116; design: dose 100 mg/kg, route oral; settings: in vivo; procedure, shortened: as §1
[13] = Solubility of the compound in simulated intestinal fluid; assay type: ADME
[14] = Clearance in rat at 1 mg/kg, iv and 5 mg/kg, po; assay type: ADME, organism-based; settings: in vivo
Mus musculus [15] = assay: In vivo inhibition of Cdc7 in tumor of NCR/nude mouse xenografted with human HCT116 cells assessed as remaining Ser53 phosphorylated MCM2 level at 100 mg/kg, po measured at 16 hrs relative to control; assay type: functional, HCT-116
Procedure, shortened: (§2)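 Female NCR/nude mice (n = 3 per group) given single oral dose of 100 mg/kg; pMCM2 levels measured at 6 and 16 h, expressed as % remaining versus vehicle control group; significance by one-way ANOVA with Dunnett's test.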

Mus musculus [16] = assay: In vivo inhibition of Cdc7 in tumor of NCR/nude mouse xenografted with human HCT116 cells assessed as remaining Ser53 phosphorylated MCM2 level at 100 mg/kg, po measured at 6 hrs relative to control; assay type: functional, HCT-116; procedure, shortened: as §2
Mus musculus [17] = assay: In vivo inhibition of Cdc7-mediated MCM2 phosphorylation at Ser53 in tumor of NCR/nude mouse xenografted with human HCT116 cells at 100 mg/kg, po; assay type: functional, organism-based; design: dose 100 mg/kg; settings: HCT-116, TDE = time-dependent effect; procedure, shortened: as §2
[18] = Volume of distribution at steady state in rat at 1 mg/kg, iv and 5 mg/kg, po; assay type: ADME, organism-based; settings: in vivo, read-out: Vdss
HCT-116 = assay: Cytotoxicity against human HCT116 cells assessed as cell viability after days by CellTiterGlo assay; assay type: functional, cell-based
Procedure, shortened: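 HCT-116 cells exposed to compound for 4 d; cell viability IC50 determined.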

[19] = Mean residence time in rat at 1 mg/kg, iv and 5 mg/kg, po; assay type: ADME, organism-based; settings: in vivo
[20] = Volume of distribution at steady state in rat at 2 mg/kg, iv and 5 mg/kg, po; assay type: ADME, organism-based; settings: in vivo, read-out: Vdss
[21] = Mean residence time in rat at 2 mg/kg, iv and 5 mg/kg, po; assay type: ADME, organism-based; settings: in vivo
[22] = Clearance in rat at 2 mg/kg, iv and 5 mg/kg, po; assay type: ADME, organism-based; settings: in vivo
[23] = Oral bioavailability rat in 2 mg/kg; assay type: ADME, organism-based; settings: in vivo
[24] = Volume of distribution at steady state in rat at 2 mg/kg, iv and 2 mg/kg, po; assay type: ADME, organism-based; settings: in vivo, read-out: Vdss
[25] = Clearance in rat at 2 mg/kg, iv and 2 mg/kg, po; assay type: ADME, organism-based; settings: in vivo
[26] = Mean residence time in rat at 2 mg/kg, iv and 2 mg/kg, po; assay type: ADME, organism-based; settings: in vivo

CDC7/DBF4 (Cell division cycle 7-related protein kinase/Activator of S phase kinase), sequence (Q9UBU7 whole entry): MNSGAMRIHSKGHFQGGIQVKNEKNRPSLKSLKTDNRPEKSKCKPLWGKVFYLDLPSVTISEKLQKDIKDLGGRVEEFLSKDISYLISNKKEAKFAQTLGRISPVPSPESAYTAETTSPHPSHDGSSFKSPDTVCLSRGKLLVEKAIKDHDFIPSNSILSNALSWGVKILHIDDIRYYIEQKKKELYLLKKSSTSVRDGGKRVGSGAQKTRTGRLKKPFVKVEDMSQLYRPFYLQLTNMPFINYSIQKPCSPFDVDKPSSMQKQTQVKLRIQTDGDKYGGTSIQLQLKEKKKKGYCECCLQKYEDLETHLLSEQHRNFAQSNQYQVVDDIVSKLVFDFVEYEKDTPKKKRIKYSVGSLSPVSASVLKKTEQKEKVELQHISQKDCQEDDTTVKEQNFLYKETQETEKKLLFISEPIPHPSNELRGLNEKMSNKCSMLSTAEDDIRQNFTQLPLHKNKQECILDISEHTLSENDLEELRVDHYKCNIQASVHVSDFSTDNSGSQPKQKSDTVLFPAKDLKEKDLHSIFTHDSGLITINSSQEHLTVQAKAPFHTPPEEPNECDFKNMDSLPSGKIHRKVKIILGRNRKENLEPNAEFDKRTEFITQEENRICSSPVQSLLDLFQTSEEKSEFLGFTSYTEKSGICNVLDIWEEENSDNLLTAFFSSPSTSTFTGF
CDC7/DBF4 (Cell division cycle 7-related protein kinase/Activator of S phase kinase), sequence (O00311 whole entry): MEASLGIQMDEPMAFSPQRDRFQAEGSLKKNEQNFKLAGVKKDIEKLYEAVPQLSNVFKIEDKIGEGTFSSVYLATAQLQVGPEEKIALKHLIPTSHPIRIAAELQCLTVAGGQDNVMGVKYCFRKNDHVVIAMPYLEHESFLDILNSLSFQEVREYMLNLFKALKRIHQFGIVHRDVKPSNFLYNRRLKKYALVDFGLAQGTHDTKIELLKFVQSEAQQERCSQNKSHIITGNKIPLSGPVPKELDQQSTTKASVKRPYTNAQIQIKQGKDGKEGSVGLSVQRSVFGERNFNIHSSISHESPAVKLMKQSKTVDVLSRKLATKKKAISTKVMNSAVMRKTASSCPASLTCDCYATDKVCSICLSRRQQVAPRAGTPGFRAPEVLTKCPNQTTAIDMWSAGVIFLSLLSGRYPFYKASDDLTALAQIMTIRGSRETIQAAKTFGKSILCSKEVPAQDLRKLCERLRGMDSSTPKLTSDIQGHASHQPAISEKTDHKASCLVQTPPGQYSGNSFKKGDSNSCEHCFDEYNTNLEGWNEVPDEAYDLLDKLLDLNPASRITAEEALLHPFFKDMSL
Cell division cycle 7-related protein kinase, sequence (O00311 whole entry): as above
CDK9/cyclin T1, sequence (O60563 whole entry): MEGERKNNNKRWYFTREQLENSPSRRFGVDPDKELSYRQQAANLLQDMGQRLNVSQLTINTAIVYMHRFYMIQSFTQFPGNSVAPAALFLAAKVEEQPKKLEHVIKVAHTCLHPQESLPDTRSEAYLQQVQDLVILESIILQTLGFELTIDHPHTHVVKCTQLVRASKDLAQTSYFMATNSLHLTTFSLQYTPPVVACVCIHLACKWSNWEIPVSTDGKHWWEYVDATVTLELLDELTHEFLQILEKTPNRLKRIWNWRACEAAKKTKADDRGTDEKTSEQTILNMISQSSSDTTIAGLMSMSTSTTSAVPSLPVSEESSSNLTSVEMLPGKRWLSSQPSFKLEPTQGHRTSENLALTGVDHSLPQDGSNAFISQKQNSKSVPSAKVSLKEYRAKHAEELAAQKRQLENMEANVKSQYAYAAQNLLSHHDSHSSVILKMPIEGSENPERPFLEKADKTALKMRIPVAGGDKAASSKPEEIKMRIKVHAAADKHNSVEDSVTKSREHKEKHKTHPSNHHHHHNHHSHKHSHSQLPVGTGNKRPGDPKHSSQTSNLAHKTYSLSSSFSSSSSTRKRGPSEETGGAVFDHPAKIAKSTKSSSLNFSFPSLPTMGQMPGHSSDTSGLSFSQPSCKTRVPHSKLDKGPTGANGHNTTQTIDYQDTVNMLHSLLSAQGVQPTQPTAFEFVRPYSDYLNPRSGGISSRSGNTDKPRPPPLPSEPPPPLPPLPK
CDK9/cyclin T1, sequence (P50750 whole entry): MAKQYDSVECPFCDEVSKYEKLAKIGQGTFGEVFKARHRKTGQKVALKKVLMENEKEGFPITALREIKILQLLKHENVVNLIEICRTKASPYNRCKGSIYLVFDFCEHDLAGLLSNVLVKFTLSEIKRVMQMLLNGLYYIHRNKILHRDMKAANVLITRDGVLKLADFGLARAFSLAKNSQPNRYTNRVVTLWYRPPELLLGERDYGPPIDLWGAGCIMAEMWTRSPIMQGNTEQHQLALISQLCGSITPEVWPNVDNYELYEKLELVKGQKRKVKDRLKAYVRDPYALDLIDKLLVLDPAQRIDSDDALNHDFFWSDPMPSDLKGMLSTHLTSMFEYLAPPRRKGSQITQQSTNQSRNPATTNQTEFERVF
Cyclin-dependent kinase 1/cyclin B1, sequence (P06493 whole entry): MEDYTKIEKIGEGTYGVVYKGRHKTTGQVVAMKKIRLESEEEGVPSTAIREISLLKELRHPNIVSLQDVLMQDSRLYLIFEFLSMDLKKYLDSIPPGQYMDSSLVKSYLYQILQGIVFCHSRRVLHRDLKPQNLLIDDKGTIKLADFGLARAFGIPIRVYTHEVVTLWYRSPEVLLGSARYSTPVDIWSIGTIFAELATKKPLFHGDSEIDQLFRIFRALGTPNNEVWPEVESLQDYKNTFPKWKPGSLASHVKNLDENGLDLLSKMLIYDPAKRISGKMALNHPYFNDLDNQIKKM
Cyclin-dependent kinase 1/cyclin B1, sequence (P14635 whole entry, further chain): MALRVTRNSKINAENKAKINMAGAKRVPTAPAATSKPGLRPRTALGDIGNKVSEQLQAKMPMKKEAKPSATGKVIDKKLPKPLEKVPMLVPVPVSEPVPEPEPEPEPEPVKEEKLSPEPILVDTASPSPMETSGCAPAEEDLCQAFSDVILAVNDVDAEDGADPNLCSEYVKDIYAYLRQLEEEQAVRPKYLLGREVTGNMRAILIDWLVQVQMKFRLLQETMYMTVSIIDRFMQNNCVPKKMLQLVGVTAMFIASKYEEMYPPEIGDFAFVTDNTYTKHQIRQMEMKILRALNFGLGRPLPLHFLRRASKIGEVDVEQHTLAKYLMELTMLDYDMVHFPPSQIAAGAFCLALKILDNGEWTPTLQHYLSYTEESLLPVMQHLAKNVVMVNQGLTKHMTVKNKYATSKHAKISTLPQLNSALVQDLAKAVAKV

Row | IC50 [1] | IC50 [2] | IC50 [3] | microsomal CLint [4] | microsomal CLint [5] | SMILES | also measured
1 | 370 nM | 310 nM | 32 nM | 64 µL/min/mg | 25 µL/min/mg | C[C@@H](Nc1nnc(-c2c[nH]c3ncccc23)o1)c1ccccc1 | Drug metabolism (Hepatocyte): Active
2 | 150 nM | 1700 nM | 4 nM | 70 µL/min/mg | 29 µL/min/mg | CC[C@@H](Nc1nnc(-c2c[nH]c3ncccc23)o1)c1ccccc1 | 
3 | 690 nM | 98 nM | 25 nM | 47 µL/min/mg | 58 µL/min/mg | Fc1ccc(CNc2nnc(-c3c[nH]c4ncccc34)o2)cc1 | Ratio IC50 (Homo sapiens): 4
4 | 250 nM | 4000 nM | 3.9 nM | < 14 µL/min/mg | 413 µL/min/mg | Fc1ccc2c(-c3nnc(N[C@@H](c4cccnc4F)C4CC4)o3)c[nH]c2n1 | IC50 [9]: > 50 µM; IC50 (CDK9/cyclin T1): 2400 nM
5 | > 50000 nM | 33000 nM | 770 nM | < 14 µL/min/mg | < 14 µL/min/mg | O=C1Cc2cc(-c3nnc(NCc4ccccc4)o3)ccc2N1 | 
6 | 32 nM | 670 nM | 1.1 nM | < 14 µL/min/mg | 20 µL/min/mg | Fc1cnc2[nH]cc(-c3nnc(N[C@@H](c4cccnc4F)C4CC4)o3)c2c1 | bioavailability [10]: 50%; Cp(f) (Plasma [11]): 0.3 µM; Cp(f) (Plasma [12]): 0.61 µM; solubility [13]: 160 µg/mL (≈ 434 µM); clearance [14]: 28.3 mL/min/kg; Remaining Ser53 phospho-MCM2 vs control (Mus musculus [15]): 30%; IC50 [9]: 6.6 µM; Remaining phospho-MCM2 (% of control) (Mus musculus [16]): 46%; Activity (Mus musculus [17]): tde; Vd [18]: 3.3 L/kg; IC50 (HCT-116): 2400 nM; MRT [19]: 1.9 h; IC50 (CDK9/cyclin T1): 460 nM
7 | 140 nM | 1200 nM | 2 nM | 66 µL/min/mg | 51 µL/min/mg | CC(C)[C@@H](Nc1nnc(-c2c[nH]c3ncccc23)o1)c1ccccc1 | 
8 | 780 nM | 150 nM | 24 nM | 31 µL/min/mg | 40 µL/min/mg | c1ccc(CNc2nnc(-c3c[nH]c4ncccc34)o2)cc1 | Ratio IC50 (Homo sapiens): 6
9 | 60 nM | 1900 nM | 1.8 nM | 27 µL/min/mg | 45 µL/min/mg | Fc1cnccc1[C@H](Nc1nnc(-c2c[nH]c3ncccc23)o1)C1CC1 | bioavailability [23]: 14%; Cp(f) (Plasma [11]): 0.45 µM; Vd [24]: 6.1 L/kg; clearance [25]: 75 mL/min/kg; Cp(f) (Plasma [12]): 2 µM; solubility [13]: 200 µg/mL (≈ 571 µM); Remaining Ser53 phospho-MCM2 vs control (Mus musculus [15]): 24%; IC50 [9]: > 50 µM; Remaining phospho-MCM2 (% of control) (Mus musculus [16]): 62%; MRT [26]: 1.4 h; Activity (Mus musculus [17]): tde; IC50 (HCT-116): 5700 nM; IC50 (CDK9/cyclin T1): 940 nM
10 | 3200 nM | 6800 nM | 10 nM | 49 µL/min/mg | 56 µL/min/mg | Fc1cc2cc(-c3nnc(NCc4ccccc4)o3)ccc2cn1 | 
11 | 2600 nM | 98 nM | 35 nM | 15 µL/min/mg | 17 µL/min/mg | C[C@H](Nc1nnc(-c2c[nH]c3ncccc23)o1)c1ccccc1 | 
12 | 580 nM | 61 nM | 10 nM | 54 µL/min/mg | 71 µL/min/mg | Fc1cccc(CNc2nnc(-c3c[nH]c4ncccc34)o2)c1 | Ratio IC50 (Homo sapiens): 6
13 | 71 nM | 1600 nM | 1 nM | 56 µL/min/mg | 31 µL/min/mg | c1ccc([C@H](Nc2nnc(-c3c[nH]c4ncccc34)o2)C2CC2)cc1 | 
14 | 7100 nM | 610 nM | 190 nM | < 14 µL/min/mg | 30 µL/min/mg | c1cncc(CNc2nnc(-c3c[nH]c4ncccc34)o2)c1 | 

Further lines, the compound ahead of its results:

Row | SMILES | IC50 [1] | IC50 [2] | IC50 [3] | microsomal CLint [4] | microsomal CLint [5] | also measured
15 | c1ccc(CNc2nnc(-c3ccc4[nH]ncc4c3)o2)cc1 | 730 nM | 170 nM | 20 nM | 98 µL/min/mg | 402 µL/min/mg | 
16 | c1ccc(CNc2nnc(-c3ccc4cnccc4c3)o2)cc1 | 710 nM | 350 nM | 17 nM | 120 µL/min/mg | 166 µL/min/mg | MRT [6]: 12 min; clearance [7]: 300 mL/min/kg; Vd [8]: 4.3 L/kg
17 | c1ccc(CNc2nnc(-c3nc4ccncc4s3)o2)cc1 | > 50000 nM | 19000 nM | 2300 nM | 23 µL/min/mg | 66 µL/min/mg | 
18 | c1cnc2[nH]cc(-c3nnc(NCc4ccncc4)o3)c2c1 | 12000 nM | 350 nM | 110 nM | < 14 µL/min/mg | 37 µL/min/mg | 
19 | Fc1ccccc1CNc1nnc(-c2c[nH]c3ncccc23)o1 | 1600 nM | 580 nM | 35 nM | 32 µL/min/mg | 46 µL/min/mg | Ratio IC50 (Homo sapiens): 17
20 | c1ccc(CNc2nnc(-c3c[nH]c4ncccc34)o2)nc1 | 13000 nM | 2500 nM | 170 nM | < 14 µL/min/mg | 14 µL/min/mg | 
21 | Fc1ccccc1[C@H](Nc1nnc(-c2c[nH]c3ncccc23)o1)C1CC1 | 20 nM | 240 nM | 0.85 nM | 59 µL/min/mg | 63 µL/min/mg | Vd [20]: 5.3 L/kg; bioavailability [10]: 35%; Cp(f) (Plasma [11]): 0.06 µM; Cp(f) (Plasma [12]): 0.15 µM; solubility [13]: 5 µg/mL (≈ 14.3 µM); Remaining Ser53 phospho-MCM2 vs control (Mus musculus [15]): 46%; IC50 [9]: 1.6 µM; Remaining phospho-MCM2 (% of control) (Mus musculus [16]): 38%; MRT [21]: 2.7 h; IC50 (HCT-116): 880 nM; clearance [22]: 33.3 mL/min/kg; IC50 (CDK9/cyclin T1): 31 nM
22 | Fc1ncccc1[C@H](Nc1nnc(-c2c[nH]c3ncccc23)o1)C1CC1 | 51 nM | 490 nM | 0.69 nM | 21 µL/min/mg | 80 µL/min/mg | bioavailability [10]: 41%; Cp(f) (Plasma [11]): 0.07 µM; Cp(f) (Plasma [12]): 1.3 µM; solubility [13]: 200 µg/mL (≈ 571 µM); clearance [14]: 75 mL/min/kg; Remaining Ser53 phospho-MCM2 vs control (Mus musculus [15]): 41%; IC50 [9]: 7.3 µM; Remaining phospho-MCM2 (% of control) (Mus musculus [16]): 40%; Vd [18]: 5.9 L/kg; IC50 (HCT-116): 1800 nM; MRT [19]: 1.3 h; IC50 (CDK9/cyclin T1): 120 nM
23 | O=c1[nH]c2ccc(-c3nnc(NCc4ccccc4)o3)cc2o1 | > 50000 nM | 47000 nM | 590 nM | 69 µL/min/mg | 30 µL/min/mg | 
24 | Nc1n[nH]c2ccc(-c3nnc(NCc4ccccc4)o3)cc12 | 1200 nM | 230 nM | 11 nM | 26 µL/min/mg | 74 µL/min/mg | 
25 | Fc1ccccc1[C@H](Nc1nnc(-c2c[nH]c3ncncc23)o1)C1CC1 | 130 nM | 750 nM | 1.5 nM | < 14 µL/min/mg | 34 µL/min/mg | IC50 [9]: > 50 µM; IC50 (CDK9/cyclin T1): 880 nM
26 | CC(C)(Nc1nnc(-c2c[nH]c3ncccc23)o1)c1ccccc1 | 6200 nM | 7 nM | 120 nM | 30 µL/min/mg | 35 µL/min/mg | 

Reference: ChEMBL document CHEMBL3091324, “The optimization of aminooxadiazoles as orally active inhibitors of Cdc7” (Bioorg Med Chem Lett, 2013)
